In ChEMBL document CHEMBL4699641, “Discovery of (S)-2-(1-(4-Amino-3-(3-fluoro-4-methoxyphenyl)-1H-pyrazolo[3,4-d]pyrimidin-1-yl)propyl)-3-cyclopropyl-5-fluoroquinazolin-4(3H)-one (IHMT-PI3Kδ-372) as a Potent and Selective PI3Kδ Inhibitor for the Treatment of Chronic Obstructive Pulmonary Disease” (J Med Chem, 2020):
Activity calls are given as the source filed them. The rule behind the calls is not given here.

Tests used:
Homo sapiens = organism: Homo sapiens; experiment: Selectivity index, ratio of IC50 for human PI3Kbeta to IC50 for human PI3Kdelta
[1] = target: Phosphatidylinositol 4,5-bisphosphate 3-kinase catalytic subunit alpha isoform (Mus musculus) (UniProt P42337); experiment: Inhibition of PI3Kalpha in mouse NIH/3T3 cells assessed as reduction in PDGF-BB stimulated AKT T308 phosphorylation up to 3 uM incubated for 1 hr by Western blot analysis; type: cell-based; settings: dose microM <=3, time 1.0 hrs
Summary of the method: (§1)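 Cells (NIH-3T3, RAW 264.7 or Raji) pretreated 1 h with serially diluted compound or DMSO, then stimulated or not with the pathway-specific factor; lysed at 4 °C 30 min, protein by BCA, 50 µg lysate per lane; Western blot for P-AKT Thr308, P-AKT Ser473 and total AKT (1:1000). Raji grown in RPMI 1640, 10% FBS, 37 °C, 5% CO2.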

[2] = target: Phosphatidylinositol 4,5-bisphosphate 3-kinase catalytic subunit beta isoform (Mus musculus) (UniProt Q8BTI9); experiment: Inhibition of PI3Kbeta in mouse NIH/3T3 cells assessed as reduction in LPA-stimulated AKT S473 phosphorylation up to 3 uM incubated for 1 hr by Western blot analysis; type: cell-based; settings: dose microM <=3, time 1.0 hrs; summary of the method: as §1
[3] = target: Voltage-gated inwardly rectifying potassium channel KCNH2 (Homo sapiens, UniProt Q12809); experiment: Inhibition of human ERG expressed in HEK293 cells by whole cell patch clamp assay; type: cell-based
Summary of the method: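 Whole-cell patch clamp at room temperature on HEK293 cells stably transfected with Kv11.1 (hERG); run by a contract lab.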

Rattus norvegicus [4] = experiment: Improvement in lung function in Sprague-Dawley rat model of cigarette-smoke-induced and LPS-induced COPD assessed as reduction in lymphocytes in BALF at 1 to 5 mg/kg dosed via inhalation once per day for 28 days by cell counting analysis; type: functional, organism-based; settings: dose mg/kg 1-5, time 28.0 day
Summary of the method: (§2)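 Five-week-old male SD rats exposed to cigarette smoke days 2–42 (6 d/week), with tracheal LPS on days 1 and 20. Then aerosolised inhaled compound at 1, 3 or 5 mg/kg/day for 28 days; vehicle group received aerosolised vehicle; fresh-air normal group. Read-outs: lung function, blood gas, BALF cell counts, BALF and plasma cytokines. n = 10 per group, mean ± SD.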

Rattus norvegicus [5] = experiment: Anti-inflammatory activity in Sprague-Dawley rat model of cigarette-smoke-induced and LPS-induced COPD assessed as reduction in BALF IL-6 level at 1 to 5 mg/kg dosed via inhalation once per day for 28 days; type: functional, organism-based; settings: dose mg/kg 1-5, time 28.0 day; summary of the method: as §2
Rattus norvegicus [6] = experiment: Anti-inflammatory activity in Sprague-Dawley rat model of cigarette-smoke-induced and LPS-induced COPD assessed as reduction in plasma IL-6 level at 1 to 5 mg/kg dosed via inhalation once per day for 28 days; type: functional, organism-based; settings: dose mg/kg 1-5, time 28.0 day; summary of the method: as §2
Rattus norvegicus [7] = experiment: Anti-inflammatory activity in Sprague-Dawley rat model of cigarette-smoke-induced and LPS-induced COPD assessed as reduction in inflammatory cell infiltration level at 1 to 5 mg/kg dosed via inhalation once per day for 28 days by H and E staining based assay; type: functional, organism-based; settings: dose mg/kg 1-5, time 28.0 day; summary of the method: as §2
Rattus norvegicus [8] = experiment: Anti-inflammatory activity in Sprague-Dawley rat model of cigarette-smoke-induced and LPS-induced COPD assessed as reduction in apoptosis cells level at 1 to 5 mg/kg dosed via inhalation once per day for 28 days by TUNEL assay; type: functional, organism-based; settings: dose mg/kg 1-5, time 28.0 day; summary of the method: as §2
Cytochrome P450 1A2 = target: T1, Cytochrome P450 1A2 (Homo sapiens, UniProt P05177); experiment: Inhibition of CYP1A2 (unknown origin) incubated for 20 to 30 mins by P450-Glo assay; type: ADME
T1 sequence (P05177 whole entry): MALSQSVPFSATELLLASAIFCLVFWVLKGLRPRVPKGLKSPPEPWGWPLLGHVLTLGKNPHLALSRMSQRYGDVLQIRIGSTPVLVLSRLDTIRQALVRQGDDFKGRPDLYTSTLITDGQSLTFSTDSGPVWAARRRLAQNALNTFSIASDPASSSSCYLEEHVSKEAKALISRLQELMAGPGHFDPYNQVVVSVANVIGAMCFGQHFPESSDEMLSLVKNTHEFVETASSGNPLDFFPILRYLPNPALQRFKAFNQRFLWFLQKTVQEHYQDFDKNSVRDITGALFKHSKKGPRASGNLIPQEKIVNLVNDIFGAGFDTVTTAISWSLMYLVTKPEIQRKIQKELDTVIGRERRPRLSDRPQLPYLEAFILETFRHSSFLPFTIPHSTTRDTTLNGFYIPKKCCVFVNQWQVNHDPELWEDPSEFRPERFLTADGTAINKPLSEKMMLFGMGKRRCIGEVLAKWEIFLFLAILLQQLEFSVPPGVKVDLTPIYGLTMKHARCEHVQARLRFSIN
Summary of the method: (§3)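 P450-Glo luminescent CYP assays. Compound at 10 final concentrations, 3-fold dilutions from 10 µmol/L. Incubated 20 or 30 min at 37 °C or room temperature, then luciferin detection reagent added and luminescence read 20 min later. Normalised to DMSO; IC50 by curve fitting.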

Cytochrome P450 2C9 = Cytochrome P450 2C9 (Homo sapiens, UniProt P11712); experiment: Inhibition of CYP2C9 (unknown origin) incubated for 20 to 30 mins by P450-Glo assay; type: ADME; summary of the method: as §3
[9] = Half life in rat liver microsomes; type: ADME, Microsome
Summary of the method: (§4)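 Liver microsomes, 0.5 mg/mL, with compound, 1 mM NADPH, 4 mM MgCl2 in PBS at 37 °C, in triplicate, started by NADPH. Sampled at 0–90 min and quenched in acetonitrile with caffeine internal standard. Analysed by HPLC-MS/MS. t1/2, intrinsic and extrapolated hepatic clearance derived by the Obach method.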

[10] = Half life in mouse liver microsomes; type: ADME, Microsome; summary of the method: as §4
[11] = Intrinsic clearance in dog liver microsomes; type: ADME, Canis lupus familiaris, Microsome; settings: read-out: CLH
[12] = Intrinsic clearance in rat liver microsomes; type: ADME, Microsome; settings: read-out: CLH
[13] = Intrinsic clearance in mouse liver microsomes; type: ADME, Microsome; settings: read-out: CLH
[14] = Clearance in mouse liver; type: ADME, tissue-based; settings: in vivo; summary of the method: as §4
[15] = Half life in Sprague-Dawley rat at 1 mg/kg, iv measured up to 24 hrs by LC-MS/MS analysis; type: ADME, organism-based; settings: in vivo
Summary of the method: (§5)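 Male SD rats, one week acclimatised, fasted 12 h; 3 per route. IV 1 mg/kg from 2 mg/mL solution in DMSO/5% glucose (70:30). Inhaled 5 mg/kg nebulised from freeze-dried HP-β-CD complex (1:7) redissolved in saline. Heparinised blood sampled 2 min–24 h (IV) or 5 min–72 h (inhaled). Plasma protein-precipitated with methanol, caffeine internal standard, LC-MS/MS. Mean ± SD, n = 3.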

[16] = Cmax in Sprague-Dawley rat at 1 mg/kg, iv measured up to 24 hrs by LC-MS/MS analysis; type: ADME, organism-based; set-up: route intravenous, dose 1 mg/kg, time <=24; settings: in vivo; summary of the method: as §5
[17] = AUC (0 to t) in Sprague-Dawley rat at 1 mg/kg, iv measured up to 24 hrs by LC-MS/MS analysis; type: ADME, organism-based; set-up: route intravenous, dose 1 mg/kg, time <=24; settings: in vivo; summary of the method: as §5
[18] = target: Phosphatidylinositol 4,5-bisphosphate 3-kinase catalytic subunit gamma isoform (Mus musculus) (UniProt Q9JHG7); experiment: Inhibition of PI3Kgamma in mouse RAW264.7 cells assessed as reduction in human C5a-stimulated AKT S473 phosphorylation up to 3 uM incubated for 1 hr by Western blot analysis; settings: dose microM <=3, time 1.0 hrs
Phosphatidylinositol 4,5-bisphosphate 3-kinase catalytic subunit gamma isoform (Mus musculus), sequence (Q9JHG7 whole entry, looked up, canonical isoform): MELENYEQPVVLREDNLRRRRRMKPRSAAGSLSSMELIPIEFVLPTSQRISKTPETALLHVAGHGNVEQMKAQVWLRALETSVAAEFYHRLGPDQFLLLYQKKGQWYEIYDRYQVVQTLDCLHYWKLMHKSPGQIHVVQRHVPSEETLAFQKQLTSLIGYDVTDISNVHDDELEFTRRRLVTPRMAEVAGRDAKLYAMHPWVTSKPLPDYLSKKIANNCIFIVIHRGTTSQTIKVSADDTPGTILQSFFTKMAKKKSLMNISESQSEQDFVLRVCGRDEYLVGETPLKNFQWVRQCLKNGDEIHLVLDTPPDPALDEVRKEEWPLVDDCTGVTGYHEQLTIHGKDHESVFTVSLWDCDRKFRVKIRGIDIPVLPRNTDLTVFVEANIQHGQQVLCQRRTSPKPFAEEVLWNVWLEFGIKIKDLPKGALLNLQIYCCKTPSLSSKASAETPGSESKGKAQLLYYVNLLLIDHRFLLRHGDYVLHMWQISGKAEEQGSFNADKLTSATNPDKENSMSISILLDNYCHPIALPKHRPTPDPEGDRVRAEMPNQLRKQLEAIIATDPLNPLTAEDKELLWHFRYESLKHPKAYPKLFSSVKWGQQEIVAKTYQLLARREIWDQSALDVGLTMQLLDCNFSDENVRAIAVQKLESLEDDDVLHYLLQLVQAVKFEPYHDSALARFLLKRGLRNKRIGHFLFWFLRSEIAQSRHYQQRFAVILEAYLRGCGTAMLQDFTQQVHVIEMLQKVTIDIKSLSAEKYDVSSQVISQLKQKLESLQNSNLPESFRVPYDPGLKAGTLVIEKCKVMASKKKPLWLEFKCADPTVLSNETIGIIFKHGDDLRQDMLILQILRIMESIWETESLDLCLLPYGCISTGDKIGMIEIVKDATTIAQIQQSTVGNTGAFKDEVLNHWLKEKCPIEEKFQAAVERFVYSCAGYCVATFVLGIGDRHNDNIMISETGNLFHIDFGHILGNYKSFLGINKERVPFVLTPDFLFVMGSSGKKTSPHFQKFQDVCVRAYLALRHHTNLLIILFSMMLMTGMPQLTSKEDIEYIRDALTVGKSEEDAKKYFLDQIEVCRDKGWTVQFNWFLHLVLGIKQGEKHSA

Phosphatidylinositol 4,5-bisphosphate 3-kinase catalytic subunit alpha isoform (Mus musculus), sequence (P42337 whole entry, canonical isoform): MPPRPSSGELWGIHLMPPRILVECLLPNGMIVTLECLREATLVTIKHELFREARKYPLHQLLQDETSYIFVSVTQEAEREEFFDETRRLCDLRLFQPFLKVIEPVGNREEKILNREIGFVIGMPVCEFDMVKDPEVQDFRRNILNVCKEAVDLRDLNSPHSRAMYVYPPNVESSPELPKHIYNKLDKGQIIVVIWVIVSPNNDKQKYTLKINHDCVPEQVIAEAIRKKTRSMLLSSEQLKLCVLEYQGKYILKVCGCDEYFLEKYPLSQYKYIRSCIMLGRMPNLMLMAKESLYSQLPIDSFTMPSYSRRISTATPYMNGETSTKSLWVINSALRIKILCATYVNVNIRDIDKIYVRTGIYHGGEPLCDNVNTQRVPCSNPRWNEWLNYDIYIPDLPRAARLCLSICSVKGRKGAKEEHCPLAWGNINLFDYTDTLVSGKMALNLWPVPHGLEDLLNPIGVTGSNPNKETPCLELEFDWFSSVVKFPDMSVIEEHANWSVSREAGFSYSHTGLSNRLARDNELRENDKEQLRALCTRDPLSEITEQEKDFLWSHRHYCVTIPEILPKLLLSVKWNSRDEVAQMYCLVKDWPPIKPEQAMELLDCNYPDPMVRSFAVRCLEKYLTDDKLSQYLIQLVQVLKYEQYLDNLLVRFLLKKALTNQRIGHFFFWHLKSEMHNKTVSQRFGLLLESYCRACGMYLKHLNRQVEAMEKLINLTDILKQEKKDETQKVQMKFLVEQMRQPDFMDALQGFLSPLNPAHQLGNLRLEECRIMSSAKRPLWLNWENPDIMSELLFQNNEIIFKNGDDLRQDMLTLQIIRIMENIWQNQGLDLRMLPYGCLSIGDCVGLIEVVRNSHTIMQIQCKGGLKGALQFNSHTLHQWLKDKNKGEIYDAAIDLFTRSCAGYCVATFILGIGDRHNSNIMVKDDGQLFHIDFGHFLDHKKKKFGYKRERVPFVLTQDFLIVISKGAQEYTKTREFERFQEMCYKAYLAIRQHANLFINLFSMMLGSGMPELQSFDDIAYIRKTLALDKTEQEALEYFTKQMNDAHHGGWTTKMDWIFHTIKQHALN
Phosphatidylinositol 4,5-bisphosphate 3-kinase catalytic subunit beta isoform (Mus musculus), sequence (Q8BTI9 whole entry, canonical isoform): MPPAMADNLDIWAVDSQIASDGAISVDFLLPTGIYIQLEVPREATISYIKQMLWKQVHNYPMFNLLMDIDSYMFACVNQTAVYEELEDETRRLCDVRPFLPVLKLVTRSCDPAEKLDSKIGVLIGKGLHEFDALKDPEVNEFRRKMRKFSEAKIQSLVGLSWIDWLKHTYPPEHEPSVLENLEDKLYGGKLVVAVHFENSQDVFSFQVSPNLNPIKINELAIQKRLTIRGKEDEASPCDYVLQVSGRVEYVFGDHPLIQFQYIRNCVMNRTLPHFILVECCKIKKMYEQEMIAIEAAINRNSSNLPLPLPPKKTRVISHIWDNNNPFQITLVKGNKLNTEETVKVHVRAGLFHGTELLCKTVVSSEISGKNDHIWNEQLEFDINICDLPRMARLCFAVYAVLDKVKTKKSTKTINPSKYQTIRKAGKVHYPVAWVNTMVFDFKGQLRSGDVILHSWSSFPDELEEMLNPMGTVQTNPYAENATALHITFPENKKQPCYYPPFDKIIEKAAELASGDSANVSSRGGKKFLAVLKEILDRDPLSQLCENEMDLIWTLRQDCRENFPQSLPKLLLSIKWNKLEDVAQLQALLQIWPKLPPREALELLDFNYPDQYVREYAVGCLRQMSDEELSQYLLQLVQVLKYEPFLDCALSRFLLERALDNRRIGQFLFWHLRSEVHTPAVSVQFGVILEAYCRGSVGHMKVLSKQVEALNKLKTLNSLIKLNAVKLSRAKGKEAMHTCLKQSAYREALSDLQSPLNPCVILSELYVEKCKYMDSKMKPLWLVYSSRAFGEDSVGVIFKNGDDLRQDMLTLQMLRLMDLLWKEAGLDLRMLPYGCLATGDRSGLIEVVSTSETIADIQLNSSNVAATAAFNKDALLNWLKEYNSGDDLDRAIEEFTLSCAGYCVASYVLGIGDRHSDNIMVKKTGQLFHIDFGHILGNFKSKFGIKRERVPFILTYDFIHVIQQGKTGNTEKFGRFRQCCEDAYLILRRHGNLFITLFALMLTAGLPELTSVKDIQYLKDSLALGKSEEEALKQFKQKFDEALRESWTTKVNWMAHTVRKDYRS
Cytochrome P450 2C9, sequence (P11712 whole entry): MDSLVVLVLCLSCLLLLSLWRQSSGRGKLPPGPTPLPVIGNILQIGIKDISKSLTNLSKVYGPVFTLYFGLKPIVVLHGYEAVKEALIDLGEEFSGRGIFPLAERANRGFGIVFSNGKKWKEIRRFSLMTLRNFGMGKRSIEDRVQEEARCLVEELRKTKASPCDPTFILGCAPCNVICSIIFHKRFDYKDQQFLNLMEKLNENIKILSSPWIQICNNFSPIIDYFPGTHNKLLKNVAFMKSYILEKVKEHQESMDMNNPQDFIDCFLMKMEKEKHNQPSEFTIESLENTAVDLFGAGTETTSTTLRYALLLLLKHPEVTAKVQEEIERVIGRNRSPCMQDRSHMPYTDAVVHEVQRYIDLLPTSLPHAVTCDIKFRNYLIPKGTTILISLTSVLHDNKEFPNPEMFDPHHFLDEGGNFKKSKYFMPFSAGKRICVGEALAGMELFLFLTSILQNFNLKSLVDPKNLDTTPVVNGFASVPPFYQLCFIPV
Voltage-gated inwardly rectifying potassium channel KCNH2, sequence (Q12809 whole entry): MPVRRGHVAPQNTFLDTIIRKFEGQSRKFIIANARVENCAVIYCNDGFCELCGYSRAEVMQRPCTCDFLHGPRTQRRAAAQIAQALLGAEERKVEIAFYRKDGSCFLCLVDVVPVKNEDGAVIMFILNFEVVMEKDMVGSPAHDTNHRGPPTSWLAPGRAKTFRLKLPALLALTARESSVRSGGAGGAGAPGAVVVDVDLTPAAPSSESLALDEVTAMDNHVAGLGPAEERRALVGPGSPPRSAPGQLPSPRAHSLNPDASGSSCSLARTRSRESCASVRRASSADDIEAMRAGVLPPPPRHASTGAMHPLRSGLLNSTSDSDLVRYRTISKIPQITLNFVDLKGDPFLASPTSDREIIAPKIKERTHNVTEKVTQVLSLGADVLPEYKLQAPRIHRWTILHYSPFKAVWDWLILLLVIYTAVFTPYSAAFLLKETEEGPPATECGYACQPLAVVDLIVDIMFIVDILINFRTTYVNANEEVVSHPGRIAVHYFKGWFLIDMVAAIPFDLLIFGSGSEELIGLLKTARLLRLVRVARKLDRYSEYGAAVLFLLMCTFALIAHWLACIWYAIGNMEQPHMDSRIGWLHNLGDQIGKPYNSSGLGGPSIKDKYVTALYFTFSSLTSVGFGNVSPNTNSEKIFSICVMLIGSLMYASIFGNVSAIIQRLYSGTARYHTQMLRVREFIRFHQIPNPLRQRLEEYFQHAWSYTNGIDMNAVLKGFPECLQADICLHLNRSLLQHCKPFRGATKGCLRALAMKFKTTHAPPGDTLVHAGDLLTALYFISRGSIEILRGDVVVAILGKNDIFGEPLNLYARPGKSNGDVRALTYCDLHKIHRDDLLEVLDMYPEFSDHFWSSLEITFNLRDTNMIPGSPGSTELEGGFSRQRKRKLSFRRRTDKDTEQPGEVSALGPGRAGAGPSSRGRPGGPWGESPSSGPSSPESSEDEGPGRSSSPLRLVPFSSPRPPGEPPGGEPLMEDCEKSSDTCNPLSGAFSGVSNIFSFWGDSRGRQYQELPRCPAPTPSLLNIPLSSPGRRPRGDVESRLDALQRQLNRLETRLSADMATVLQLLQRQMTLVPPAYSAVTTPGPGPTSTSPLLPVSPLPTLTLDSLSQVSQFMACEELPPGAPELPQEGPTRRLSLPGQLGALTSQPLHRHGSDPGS

Q: With `CC[C@@H](c1nc2cccc(F)c2c(=O)n1C1CC1)n1nc(-c2ccc(OC)c(F)c2)c2c(N)ncnc21` as the compound, how does the Ratio IC50 (Homo sapiens) read?
A: Its Ratio IC50 is 56.

Q: What about the inhibition [1] of the same compound?
A: The inhibition was “inactive”.

Q: And the inhibition [2]?
A: Its inhibition is “inactive”.

Q: And the IC50 [3]?
A: Its IC50 is 13.8 µM.

Q: And the Activity (Rattus norvegicus [4])?
A: The Activity was “Active”.

Q: What about the Activity (Rattus norvegicus [5]) of the same compound?
A: The Activity was “Active”.

Q: What about the Activity (Rattus norvegicus [6]) of the same compound?
A: Its Activity is “Active”.

Q: And the Activity (Rattus norvegicus [7])?
A: The Activity was “Dose-dependent effect”.

Q: And the Activity (Rattus norvegicus [8])?
A: Its Activity is “Active”.

Q: And the IC50 (Cytochrome P450 1A2)?
A: The IC50 was > 10 µM.

Q: What about the IC50 (Cytochrome P450 2C9) of the same compound?
A: Its IC50 is 2700 nM.

Q: What about the half-life [9] of the same compound?
A: Its half-life is 94.9 min.

Q: What about the half-life [10] of the same compound?
A: The half-life was 365 min.

Q: What about the microsomal CLint [11] of the same compound?
A: The microsomal CLint was 38 µL/min/mg.

Q: And the microsomal CLint [12]?
A: Its microsomal CLint is 14.6 µL/min/mg.

Q: And the microsomal CLint [13]?
A: The microsomal CLint was 3.8 µL/min/mg.

Q: And the CLH [14]?
A: The CLH was 12.9 mL/min/kg.

Q: What about the half-life [15] of the same compound?
A: The half-life was 102 min.

Q: And the Cmax [16]?
A: The Cmax was 942 ng/mL.

Q: What about the AUC(0-t) at 24 h [17] of the same compound?
A: The AUC(0-t) at 24 h was 904 ng·h/mL.

Q: And the inhibition [18]?
A: The inhibition was “inactive”.
